From ChEMBL document CHEMBL1156224, “Design, synthesis, and antibiofilm activity of 2-arylimino-3-aryl-thiazolidine-4-ones” (2010)
Converted amounts (≈) assume the structure as drawn.

Columns and labels:
Assay type in all cases: functional
[1] = system: Staphylococcus epidermidis; assay: Antibacterial activity against Staphylococcus epidermidis RP62A by broth microdilution method
How it was run: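 MIC against S. epidermidis RP62A by CLSI broth microdilution run in tubes (tube-dilution).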

[2] = system: Staphylococcus epidermidis; assay: Antibacterial activity against Staphylococcus epidermidis RP62A assessed as colony number after 24 hrs microdilution agar plate method
How it was run: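 MBC: 100 μl from each tube without visible growth in the MIC assay subcultured onto compound-free Mueller-Hinton agar, 37 °C for 24 h. Endpoint is the lowest concentration giving subcultures with no more than five colonies per plate.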

[3] = system: Staphylococcus epidermidis; assay: Antibacterial activity against Staphylococcus epidermidis RP62A 6 hrs biofilm after 16 hrs by microtiter plate method
How it was run: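 S. epidermidis RP62A overnight culture diluted 1:10 in TSB (OD600 0.6–0.8), then 1:200 in MH; inoculated into 96-well polystyrene wells, 37 °C for 6 h to form young biofilm. Wells washed four times with sterile PBS, fresh TSB with compound at various concentrations added, further 37 °C for 16 h.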

**Q.** Which MIC [1] does the source give for Cc1ccccc1/N=C1\S/C(=C\c2ccc(O)cc2)C(=O)N1c1ccccc1C here?
**A.** > 200 µM

**Q.** What about the MBC [2] of the same molecule?
**A.** > 200 µM

**Q.** What about the Activity [3] of the same molecule?
**A.** >200 µM

**Q.** With COC(=O)c1cccc(-c2ccc(/C=C3\S/C(=N\c4ccccc4C)N(c4ccccc4C)C3=O)o2)c1 as the molecule, how does the MIC [1] read?
**A.** > 200 µM

**Q.** What about the MBC [2] of the same molecule?
**A.** > 200 µM

**Q.** And the Activity [3]?
**A.** >200 µM

**Q.** What does the source list for CCc1ccccc1/N=C1\S/C(=C\c2ccc(OCC(=O)OC)cc2)C(=O)N1c1ccccc1CC?
**A.** MIC [1]: > 200 µM; MBC [2]: > 200 µM; Activity [3]: >200 µM

**Q.** Which MIC [1] does the source give for COC(=O)COc1ccc(/C=C2\S/C(=N\c3ccccc3C)N(c3ccccc3C)C2=O)cc1OC here?
**A.** > 200 µM

**Q.** What about the MBC [2] of the same molecule?
**A.** > 200 µM

**Q.** And the Activity [3]?
**A.** >200 µM

**Q.** How did the MIC [1] turn out when COC(=O)c1cccc(-c2ccc(/C=C3\S/C(=N\c4ccc(OC)cc4)N(c4ccc(OC)cc4)C3=O)o2)c1 was run?
**A.** > 200 µM

**Q.** And the MBC [2]?
**A.** > 200 µM

**Q.** And the Activity [3]?
**A.** >200 µM

**Q.** For CCc1ccccc1/N=C1\S/C(=C\c2cccc(OCC(=O)O)c2)C(=O)N1c1ccccc1CC, which MIC [1] is on record?
**A.** 50 µM (≈ 24.3 µg/mL)

**Q.** What about the MBC [2] of the same molecule?
**A.** 100 µM

**Q.** What about the Activity [3] of the same molecule?
**A.** 100 µM

**Q.** What does the source list for CCc1ccccc1/N=C1\S/C(=C\c2ccc(-c3cccc(C(=O)O)c3)o2)C(=O)N1c1ccccc1CC?
**A.** MIC [1]: 12.5 µM (≈ 6.53 µg/mL); MBC [2]: 25 µM; Activity [3]: 25 µM

**Q.** With COc1cc(/C=C2\S/C(=N\c3ccccc3C)N(c3ccccc3C)C2=O)ccc1OCC(=O)O as the molecule, how does the MIC [1] read?
**A.** > 200 µM

**Q.** And the MBC [2]?
**A.** > 200 µM

**Q.** And the Activity [3]?
**A.** >200 µM

**Q.** What does the source list for CCc1ccccc1/N=C1\S/C(=C\c2cccc(O)c2)C(=O)N1c1ccccc1CC?
**A.** MIC [1]: > 200 µM; MBC [2]: > 200 µM; Activity [3]: >200 µM

**Q.** CN(C)c1ccc(/C=C2\S/C(=N\c3ccccc3)N(c3ccccc3)C2=O)cc1 was tested. Which MIC [1] did it give?
**A.** > 200 µM

**Q.** And the MBC [2]?
**A.** > 200 µM

**Q.** What about the Activity [3] of the same molecule?
**A.** >200 µM

**Q.** For CCc1ccccc1/N=C1\S/C(=C\c2ccc(OCC(=O)O)cc2)C(=O)N1c1ccccc1CC, which MIC [1] is on record?
**A.** 50 µM (≈ 24.3 µg/mL)

**Q.** What about the MBC [2] of the same molecule?
**A.** 100 µM

**Q.** What about the Activity [3] of the same molecule?
**A.** 100 µM

**Q.** With COC(=O)COc1ccc(/C=C2\S/C(=N\c3ccccc3C)N(c3ccccc3C)C2=O)cc1 as the molecule, how does the MIC [1] read?
**A.** > 200 µM

**Q.** What about the MBC [2] of the same molecule?
**A.** > 200 µM

**Q.** And the Activity [3]?
**A.** >200 µM

**Q.** For Cc1ccccc1/N=C1\S/C(=C\c2ccc(-c3cccc(C(=O)O)c3)o2)C(=O)N1c1ccccc1C, which MIC [1] is on record?
**A.** 12.5 µM (≈ 6.18 µg/mL)

**Q.** What about the MBC [2] of the same molecule?
**A.** 25 µM

**Q.** And the Activity [3]?
**A.** 25 µM

**Q.** Which MIC [1] does the source give for COC(=O)COc1ccc(/C=C2\S/C(=N\c3ccccc3)N(c3ccccc3)C2=O)cc1OC here?
**A.** > 200 µM

**Q.** What about the MBC [2] of the same molecule?
**A.** > 200 µM

**Q.** And the Activity [3]?
**A.** >200 µM

**Q.** With COc1cc(/C=C2\S/C(=N\c3ccccc3C)N(c3ccccc3C)C2=O)ccc1O as the molecule, how does the MIC [1] read?
**A.** > 200 µM

**Q.** What about the MBC [2] of the same molecule?
**A.** > 200 µM

**Q.** And the Activity [3]?
**A.** >200 µM

**Q.** Which results are given for Cc1ccccc1/N=C1\S/C(=C\c2ccc(OCC(=O)O)cc2)C(=O)N1c1ccccc1C?
**A.** MIC [1]: > 200 µM; MBC [2]: > 200 µM; Activity [3]: >200 µM

**Q.** For CCc1ccccc1/N=C1\S/C(=C\c2ccc(O)cc2)C(=O)N1c1ccccc1CC, which MIC [1] is on record?
**A.** > 200 µM

**Q.** What about the MBC [2] of the same molecule?
**A.** > 200 µM

**Q.** And the Activity [3]?
**A.** >200 µM

**Q.** With CCc1ccccc1/N=C1\S/C(=C\c2ccc(OCC(=O)O)c(OC)c2)C(=O)N1c1ccccc1CC as the molecule, how does the MIC [1] read?
**A.** 50 µM (≈ 25.8 µg/mL)

**Q.** And the MBC [2]?
**A.** 100 µM

**Q.** What about the Activity [3] of the same molecule?
**A.** 100 µM

**Q.** Which results are given for Cc1ccc(/N=C2\S/C(=C\c3ccc(-c4cccc(C(=O)O)c4)o3)C(=O)N2c2ccc(C)cc2)cc1?
**A.** MIC [1]: 6.25 µM (≈ 3.09 µg/mL); MBC [2]: 25 µM; Activity [3]: 12.5 µM

**Q.** COc1ccc(/N=C2\S/C(=C\c3ccc(-c4cccc(C(=O)O)c4)o3)C(=O)N2c2ccc(OC)cc2)cc1 was tested. Which MIC [1] did it give?
**A.** 6.25 µM (≈ 3.29 µg/mL)

**Q.** What about the MBC [2] of the same molecule?
**A.** 25 µM

**Q.** What about the Activity [3] of the same molecule?
**A.** 6.25 µM

**Q.** COc1cc(/C=C2\S/C(=N\c3ccccc3)N(c3ccccc3)C2=O)ccc1O was tested. Which MIC [1] did it give?
**A.** > 200 µM

**Q.** And the MBC [2]?
**A.** > 200 µM

**Q.** And the Activity [3]?
**A.** >200 µM

**Q.** With COc1cc(/C=C2\S/C(=N\c3ccccc3)N(c3ccccc3)C2=O)ccc1OCC(=O)O as the molecule, how does the MIC [1] read?
**A.** > 200 µM

**Q.** What about the MBC [2] of the same molecule?
**A.** > 200 µM

**Q.** What about the Activity [3] of the same molecule?
**A.** >200 µM

**Q.** For CCc1ccccc1/N=C1\S/C(=C\c2ccc(-c3cccc(C(=O)OC)c3)o2)C(=O)N1c1ccccc1CC, which MIC [1] is on record?
**A.** > 200 µM

**Q.** And the MBC [2]?
**A.** > 200 µM

**Q.** What about the Activity [3] of the same molecule?
**A.** >200 µM

**Q.** What does the source list for COC(=O)c1cccc(-c2ccc(/C=C3\S/C(=N\c4ccc(C)cc4)N(c4ccc(C)cc4)C3=O)o2)c1?
**A.** MIC [1]: > 200 µM; MBC [2]: > 200 µM; Activity [3]: >200 µM

**Q.** Which MIC [1] does the source give for CCc1ccccc1/N=C1\S/C(=C\c2cccc(OCC(=O)OC)c2)C(=O)N1c1ccccc1CC here?
**A.** > 200 µM

**Q.** What about the MBC [2] of the same molecule?
**A.** > 200 µM

**Q.** What about the Activity [3] of the same molecule?
**A.** >200 µM
